ADAM10 inh – inhibits human ADAM10. recombinant ADAM10, EDANS/DABCYL FRET peptide cleavage, 3 h. inhibition, % at 7 µM. actives 0.62% (n = 370,000). AID 720582;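 active = inhibition above a per-campaign cutoff equal to the mean of compounds falling between control-based bounds plus 3 SD, cut at about 20% in these data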;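 note: 0% = DMSO wells while the 100% control is not disclosed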
aDG glyco act – increases alpha dystroglycan glycosylation; Pro5-aDG cells, alpha-DG glycosylation AlphaScreen (IIH6); 0% Pro5, 100% B10-LARGE cell signal; actives 0.22% (n = 360,000); activation, % at 10 µM; AID 624168;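 active = activation of at least 8% versus controls, or a plate z-score of at least 8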;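 note: Pro5 are CHO cells carrying HIG-tagged alpha-DG that lacks glycosylation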
ADAM17 inh – ADAM17 inhibition, QFRET primary screen; P78536; recombinant ADAM17, EDANS/DABCYL FRET peptide cleavage; inhibition, % at 6.95 µM; actives 0.83% (n = 370,000);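 active = inhibition above the mean of compounds lying between control limits plus 3 SD, set per campaign, cut at about 8.5% in these data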;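 note: 0% = DMSO-only wells as the low control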
Target sequence (P78536 215-824 limits assumed): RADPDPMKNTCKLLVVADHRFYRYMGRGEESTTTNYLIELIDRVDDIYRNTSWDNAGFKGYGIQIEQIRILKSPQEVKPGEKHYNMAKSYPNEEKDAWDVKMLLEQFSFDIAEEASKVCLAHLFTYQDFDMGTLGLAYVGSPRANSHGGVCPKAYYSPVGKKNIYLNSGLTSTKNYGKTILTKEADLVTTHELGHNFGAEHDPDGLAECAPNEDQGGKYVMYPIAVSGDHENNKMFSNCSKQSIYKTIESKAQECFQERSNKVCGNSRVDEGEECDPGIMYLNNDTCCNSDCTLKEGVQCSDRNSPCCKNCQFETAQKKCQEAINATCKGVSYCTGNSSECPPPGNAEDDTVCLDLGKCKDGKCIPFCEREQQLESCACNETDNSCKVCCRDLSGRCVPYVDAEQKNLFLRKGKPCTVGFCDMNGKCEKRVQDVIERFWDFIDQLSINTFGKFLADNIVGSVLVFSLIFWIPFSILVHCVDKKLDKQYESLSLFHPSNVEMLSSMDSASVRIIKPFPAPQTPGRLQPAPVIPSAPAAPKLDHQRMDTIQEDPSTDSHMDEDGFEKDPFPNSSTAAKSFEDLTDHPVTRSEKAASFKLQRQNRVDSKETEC
Lipid droplet – hepatic lipid droplet formation modulation; inhibition, % at 6.5 µM; AML12 mouse hepatocytes, oleate lipid droplets, BODIPY imaging; actives 0.4% (n = 240,000);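 active = lipid droplet intensity inhibited by at least 50%, with more than 500 cells counted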
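Test system: AML12 mouse liver cells; schedule: overnight exposure; technique: high-content imaging of BODIPY-stained droplets and DAPI nuclei; read-out: % inhibition of corrected integrated BODIPY droplet signal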
V-ATPase pHluor – alters yeast V-ATPase proton transport | AID 504577 | actives 0.37% (n = 350,000) | S. cerevisiae, pHLuorin cytosolic pH fluorescence | response, % at 10 µM; in the data active = response mostly above about 7.3%, no sharp cut-off; inactive = mostly below about 5.4%; note: actives read high
MPTP block – permeability transition pore inhibition; actives 1.4% (n = 360,000); isolated mouse mitochondria, Ca2+ swelling absorbance, 30 min; AID 602449; inhibition, % at 10 µM;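 active = inhibition of 50% or more, scaled per plate between neutral and stimulator controls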;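 note: 0% = DMSO wells given calcium and 100% = 1 mM EGTA wells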
Active calls of the source: *; ! = not active in a repeat. Shown are actives, neighbours in structure and some others; about 3.1% of the full set was active somewhere.

Screening CCc1ccc(/C=C2/SC(=S)N(CCC(=O)NCCCN3CCOCC3)C2=O)cc1 returned ADAM10 inh 7, aDG glyco act 0, ADAM17 inh -2, Lipid droplet -9, V-ATPase pHluor -2 and MPTP block 3.
`COc1ccc(C(=O)c2c(C(F)(F)F)oc3c2C(=O)c2ccccc2C3=O)cc1OC` gave ADAM10 inh 11, aDG glyco act 5.7*, ADAM17 inh 8, Lipid droplet -18, V-ATPase pHluor 10 and MPTP block 3.
Screening CCN1Cc2nnn(Cc3ccccc3)c2-c2ccccc2S1(=O)=O returned ADAM10 inh 2 and ADAM17 inh 1.
Cc1nc2nc(CCNS(=O)(=O)c3ccc(Cl)cc3)cn2nc1C was read as ADAM10 inh inactive, aDG glyco act 0, ADAM17 inh -355, Lipid droplet -7, V-ATPase pHluor 13* and MPTP block 2.
`C#CCOCCOCCOCCNc1nc(N2CCN(C(=O)[C@H](CCCCN)n3cc(CN)nn3)CC2)nc(N2CCN(C(=O)[C@H](CCC(=O)O)n3cc([C@@H](N)CCCCN)nn3)CC2)n1` gave ADAM10 inh -4, aDG glyco act 0, ADAM17 inh -6, V-ATPase pHluor -6 and MPTP block -2.
Screening COc1ccc(C(=O)c2sc(Nc3cccc(OC)c3)c(C(=O)Nc3cccc(C)c3C)c2N)cc1 returned ADAM10 inh 9, aDG glyco act 1, ADAM17 inh 1, Lipid droplet -2, V-ATPase pHluor 0 and MPTP block 11.
COC(=O)[C@]12C[C@H](CC(=O)NCc3ccc(C)o3)C(=O)N(Cc3ccc(Cl)cc3Cl)C1=C[C@H](C(C)(C)C)O[C@@H]2C was read as ADAM10 inh 10 and ADAM17 inh 7.
Screening COC(=O)CSC1=NS(=O)(=O)c2ccccc21 returned aDG glyco act 0, Lipid droplet -3, V-ATPase pHluor 11* and MPTP block -2.
Screening Nc1ccc(S(=O)(=O)NNC(=O)C(=O)NNc2ccccc2)cc1 returned ADAM10 inh 11, aDG glyco act 0, ADAM17 inh 2, Lipid droplet 11, V-ATPase pHluor -2 and MPTP block -11.
`O=C(NCCOc1ccccc1)C1Nc2ccc(OC(F)(F)F)cc2C2C=CCC12` (stereo unspecified) gave ADAM10 inh -13, aDG glyco act 0, ADAM17 inh -2, V-ATPase pHluor 17* and MPTP block 1.
For COc1ccccc1CNC(=O)c1cc(-c2ccccc2)nn1CC1CC(c2cccc([N+](=O)[O-])c2)=NO1 (stereo unspecified) the results were ADAM10 inh 20*, aDG glyco act 0, ADAM17 inh 3, V-ATPase pHluor -9 and MPTP block 2.
Screening Nc1c(S(=O)(=O)c2ccccc2)c2nc3ccccc3nc2n1Cc1ccco1 returned ADAM10 inh inactive, aDG glyco act 19*, ADAM17 inh inactive, V-ATPase pHluor -1 and MPTP block 3.
`O=C(C1CCCO1)N1CCN(C(=S)Nc2ccc(Cl)cc2Cl)CC1` (stereo unspecified) gave ADAM10 inh -2, aDG glyco act 0, ADAM17 inh -4, Lipid droplet -2, V-ATPase pHluor 17* and MPTP block -1.
CC(C)C(NC(=O)c1ccco1)C(=O)NCC(c1ccco1)N(C)C (stereo unspecified) was read as ADAM10 inh -4, aDG glyco act 0, ADAM17 inh -2, Lipid droplet 14, V-ATPase pHluor 16* and MPTP block 0.
Screening Cc1ccc(-c2nnn(CC(=O)Nc3ccc4nn(-c5ccccc5)nc4c3)n2)o1 returned ADAM10 inh -24, aDG glyco act 0, ADAM17 inh -15, V-ATPase pHluor 16* and MPTP block 0.
Screening Cc1ccc(C(=O)N/N=C/c2ccc([N+](=O)[O-])s2)cc1 returned ADAM10 inh -9, aDG glyco act 13*, ADAM17 inh -3, V-ATPase pHluor -5 and MPTP block -28.
For O=C1CC(N2CCC(Cc3ccccc3)CC2)C(=O)N1CCc1ccccc1 (stereo unspecified) the results were ADAM10 inh 1, aDG glyco act 0, ADAM17 inh 4, Lipid droplet -10, V-ATPase pHluor 10* and MPTP block 0.
Screening COc1ccc2c(c1)OC[C@H]1[C@H]2N2C(=O)c3ccc(C)cc3NC(=O)[C@@]2(C)[C@H]1c1ccccc1 returned ADAM10 inh 16, aDG glyco act 0, ADAM17 inh 9.6*, V-ATPase pHluor 1 and MPTP block -2.
`O=C(NCCN1C(=O)C2C3C=CC(C3)C2C1=O)c1cc(Cl)cc(Cl)c1` (stereo unspecified) gave ADAM10 inh 2 and ADAM17 inh 1.
Screening CCc1sc(C(C2C(=O)CC(C)(C)CC2=O)C2C(=O)CC(C)(C)CC2=O)cc1[N+](=O)[O-] returned ADAM10 inh 4, aDG glyco act 0, ADAM17 inh 1, Lipid droplet -8, V-ATPase pHluor 8.1* and MPTP block 44.
`COCCn1c(C)cc(C2=NNC(=Nc3ccc(Cl)cc3Cl)SC2)c1C` gave ADAM10 inh 6, aDG glyco act 0, ADAM17 inh 1, V-ATPase pHluor -1 and MPTP block 1.
CCn1c(COc2ccccc2)nnc1SCC(=O)Nc1ccc(S(=O)(=O)Nc2cc(C)nc(C)n2)cc1 was read as ADAM10 inh 5 and ADAM17 inh 1.
COC(=O)C[C@H]1CC[C@@H]2[C@H](COc3ccc(NC(=O)c4ccccc4OC)cc3C(=O)N2C)O1 was read as ADAM10 inh 2 and ADAM17 inh 1.
`Cc1ccc(NC(=O)CNc2cccc(S(=O)(=O)N3CCCC3)c2)cc1F` gave ADAM10 inh 4, aDG glyco act 0, ADAM17 inh 4, V-ATPase pHluor -4 and MPTP block 3.
COc1ccc(-c2ccc(=O)n(Cc3cccc([N+](=O)[O-])c3)n2)cc1 was read as ADAM10 inh 8, aDG glyco act 0, ADAM17 inh 2, Lipid droplet 52*, V-ATPase pHluor -2 and MPTP block 14.
`CN(C)CC(c1ccc(O)cc1)C1(O)CCCCC1` (stereo unspecified) gave ADAM10 inh -7 and ADAM17 inh 1.
Screening COc1ccc(-c2cc(C3CCN(c4cc(Cl)nc(N)n4)CC3)[nH]n2)cc1 returned ADAM10 inh 17, aDG glyco act 2, ADAM17 inh 7, V-ATPase pHluor 3 and MPTP block 31.
For CCN(CC)C(=O)CC[C@@H]1CC[C@]2(CCCN(Cc3ccc(Br)cc3)C2)O1 the results were ADAM10 inh -2 and ADAM17 inh -1.
Screening CC(CCN1CCC(C(O)(c2ccccc2)c2ccccc2)CC1)Oc1cccc(F)c1 (stereo unspecified) returned ADAM10 inh 3 and ADAM17 inh 4.

Screening results from PubChem.
